Measured values pooled from the literature.
Each line is one published result; the experiments were not run side by side.
EGFR L858R/T790M: Epidermal growth factor receptor (EGFR, Homo sapiens, UniProt P00533, L858R/T790M)
EGFR: Epidermal growth factor receptor (EGFR, Homo sapiens, UniProt P00533)
EGFR L861Q: Epidermal growth factor receptor (EGFR, Homo sapiens, UniProt P00533, L861Q)
EGFR T790M: Epidermal growth factor receptor (EGFR, Homo sapiens, UniProt P00533, T790M)
EGFR del746-750: Epidermal growth factor receptor (EGFR, Homo sapiens, UniProt P00533, del746-750)
EGFR del752-759: Epidermal growth factor receptor (EGFR, Homo sapiens, UniProt P00533, del752-759)
EGFR L858R: Epidermal growth factor receptor (EGFR, Homo sapiens, UniProt P00533, L858R)

SMILES | target | test | conditions | remaining binding
c1cncc(-c2cccc(Nc3nccc(NC4CCCCC4)n3)c2)c1 | EGFR L858R/T790M | binding, competition with immobilised ligand | 10 µM | 29%
O=C(NCCCN1CCOCC1)c1ccc(Nc2ncc(Cl)c(-c3ccc(Cl)s3)n2)cc1 | EGFR | binding, competition with immobilised ligand | 1 µM | 89%
O=C(NC[C@@H]1[C@H]2CN(C(=O)OCc3cc(C(F)(F)F)cc(C(F)(F)F)c3)C[C@@H]12)c1ccc2[nH]nnc2c1 | EGFR L858R/T790M | cell-free assay, competition with immobilised ligand | 1 µM | 80%
COc1cnc(Nc2cccc(S(N)(=O)=O)c2)nc1N1CCN(c2ccccc2)C(=O)C1 | EGFR | binding, competition with immobilised ligand | 1 µM | 100%
Cc1cc(C)c(-n2ccn3nc(-c4cccnc4)cc23)cc1NC(=O)c1cc(C#N)cc(S(F)(F)(F)(F)F)c1 | EGFR L861Q | cell-free assay, competition with immobilised ligand | 0.1 µM | 91.1%
O=C(c1ccc(Nc2ncc(Cl)c(-c3cc4ccccc4s3)n2)cc1)N1CCC(N2CCCC2)CC1 | EGFR L861Q | binding, competition with immobilised ligand | 1 µM | 92%
Nc1cnc(N2CCc3cc(S(=O)(=O)Nc4c(F)cc(Cl)cc4F)cc(N4CCCC4=O)c32)nc1 | EGFR | cell-free assay, competition with immobilised ligand | 1 µM | 82%
Cc1cnn2ncc(-c3ccnc(N(C)C)n3)c2c1 | EGFR T790M | binding | 1 µM | 100%
O=C(c1ccc(Nc2ncc(Cl)c(-c3ccc(Cl)s3)n2)cc1)N1CCC(N2CCCC2)CC1 | EGFR | binding, competition with immobilised ligand | 1 µM | 86%
CN(c1nccc(-c2cnn3ncccc23)n1)C1CC1 | EGFR T790M | binding | 1 µM | 100%
O=C(Nc1cnc(Oc2ccc(F)cc2)nc1)N1CCc2ncccc2[C@@H]1c1ccc(F)cc1 | EGFR del746-750 | cell-free assay, competition with immobilised ligand | 1 µM | 100%
Cc1cnc(Nc2ccc(C(=O)N3CCC(N4CCCC4)CC3)cc2)nc1-c1cc2ccccc2s1 | EGFR | binding, competition with immobilised ligand | 1 µM | 83%
CN(C(=O)c1ccccc1)c1cc(N(C)c2ccc3c(c2)CCc2ccc(C(=O)NCCN4CCOCC4)cc2C3=O)ccc1F | EGFR L861Q | cell-free assay, competition with immobilised ligand | 1 µM | 100%
CN(C)c1ncc(F)c(-c2cnn3ncccc23)n1 | EGFR L858R/T790M | binding | 1 µM | 74%
CNC(=O)[C@@H]1CC[C@@H](n2c(-c3ccc4cnccc4c3)nc3ccc(C(=O)NCc4cccc(C(N)=O)c4)cc32)C1 | EGFR del752-759 | binding, competition with immobilised ligand | 1 µM | 91%
CC(C)CC(=O)N1CCc2nc(-c3ccc(Br)cc3)nc(N(C)Cc3ccccc3)c2C1 | EGFR del746-750 | cell-free assay, competition with immobilised ligand | 0.1 µM | 100%
CC1CCCN1c1nccc(-c2cnn3ncccc23)n1 (stereo not drawn) | EGFR L858R | binding | 1 µM | 100%
O=C(c1ccc(Nc2nccc(-c3cc4ccccc4s3)n2)cc1)N1CCC(N2CCCC2)CC1 | Epidermal growth factor receptor (EGFR, Homo sapiens, UniProt P00533, G719S) | binding, competition with immobilised ligand | 1 µM | 94%
COc1ccnn2ncc(-c3ccnc(N(C)C)n3)c12 | EGFR L858R/T790M | binding | 1 µM | 93%
CCS(=O)(=O)c1cc2cc(C[C@@](O)(CC(C)(C)c3ccc(F)cc3C(N)=O)C(F)(F)F)[nH]c2cn1 | Epidermal growth factor receptor (EGFR, Homo sapiens, UniProt P00533, del747-750/T751S) | cell-free assay, competition with immobilised ligand | 1 µM | 93%
F[C@@H]1CCN(c2nccc(-c3cnn4ncccc34)n2)C1 | EGFR L858R | binding | 1 µM | 89%
O=C(NCC1CCOCC1)c1n[nH]cc1NC(=O)c1c(F)cccc1F | EGFR del752-759 | binding, competition with immobilised ligand | 1 µM | 100%
C[C@H]1CCN(c2nccc(-c3cnn4ncccc34)n2)C1 | Epidermal growth factor receptor (EGFR, Homo sapiens, UniProt P00533, G719C) | binding | 1 µM | 85%
CCN1CCN(Cc2ccc(C(=O)Nc3ccc(C)c(Oc4ccc5c(c4)CC(=O)N5)c3)cc2C(F)(F)F)CC1 | EGFR L858R | binding, competition with immobilised ligand | 1 µM | 100%
